In publication PMC6175223 (Journal of Clinical Pharmacology, 2018):
Like-named read-outs stand apart in the source and are kept apart here.

Assays:
[1] = Study A: caffeine clearance in smokers and nonsmokers; assay type: in vivo, human; settings: for Caffeine plasma clearance CL/F: 200 mg oral caffeine, geometric mean
Outline: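 A 200 mg oral caffeine capsule was given on day 6 after an overnight fast of ≥10 h, with a methylxanthine-free diet for ≥1 week before and during the study. Plasma caffeine and paraxanthine were sampled predose and at 0.5–12 h. LC-MS/MS, LLOQ 20 ng/mL. Noncompartmental CL/F. ANOVA on ln-transformed data with cohort as fixed effect; smoker/nonsmoker geometric means.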

Study B = assay type: in vivo, human; settings: for AUC(0-inf) / Cmax / Vd/F / half-life / Tmax: male, human, plasma; for Cmax / Vd/F / half-life / CL/F: geometric mean (geometric CV%); for Vd/F: Vz/F; for Tmax: median (minimum, maximum)
Study A = assay type: in vivo, human; settings: for Cmax / Vd/F / half-life / Tmax: male, human, plasma, oral, 4 mg; for Cmax / Vd/F / half-life / CL/F: geometric mean (geometric CV%); for Vd/F: Vz/F; for Tmax: median (minimum, maximum)
[2] = Study A safety assessment; assay type: in vivo, human
Outline: (§1)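 Safety was monitored by adverse-event reporting, physical examination, vital signs, 12-lead ECG and clinical laboratory tests. Concomitant medications and AEs were recorded from signing of the consent form until a follow-up safety telephone call. SAEs made known within 28 days after the last investigational dose were also recorded, as were later SAEs suspected to be related.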

[3] = Study B safety assessment; assay type: in vivo, human
Outline: as §1

[4] = cited from earlier work
[5] = healthy adult men; cited from earlier work
[6] = cited from earlier work; remark: listed apart in the source
CYP1A2 = settings: in vitro; earlier data, no reference given; cited from earlier work
CYP3A4 = settings: in vitro; earlier data, no reference given; cited from earlier work
CYP2C19 = settings: in vitro; earlier data, no reference given; cited from earlier work
CYP2D6 = settings: in vitro; earlier data, no reference given; cited from earlier work
[7] = oral, 4 mg, pomalidomide 4 mg administered alone
[8] = oral, 4 mg, pomalidomide 4 mg administered with fluvoxamine
[9] = with fluvoxamine compared with alone
[10] = smokers compared with nonsmokers
[11] = multiple dose, 0.5- to 2-mg dose range

Structure (SMILES): Cn1c(=O)c2c(ncn2C)n(C)c1=O [caffeine]
- Caffeine plasma clearance CL/F ([1]; nonsmokers (cohort B)): 5.3 L/h
- Caffeine plasma clearance CL/F ([1]; smokers (cohort A)): 9.9 L/h
- Caffeine clearance, fold higher in smokers than in nonsmokers ([1]; smokers versus nonsmokers): approximately 2 fold

Structure (SMILES): Nc1cccc2c1C(=O)N(C1CCC(=O)NC1=O)C2=O (stereo not shown) [pomalidomide]
- AUC(0-inf) (Study B; oral): 1190 ng·h/mL
- AUC(0-inf) (Study B; oral, 4 mg): 526 ng·h/mL
- Cmax (Study B; [7]): 49.2 ng/mL
- Cmax (Study B; [8]): 59.5 ng/mL
- Vd/F (Study B; [7]): 65.4 L
- Vd/F (Study B; [8]): 64 L
- half-life (Study B; oral, 4 mg, t1/2, pomalidomide 4 mg administered alone): 6 h
- half-life (Study B; oral, 4 mg, t1/2, pomalidomide 4 mg administered with fluvoxamine): 13.1 h
- Tmax (Study B; [7]): 3 h
- Tmax (Study B; [8]): 4.5 h
- AUC(0-inf) (Study B; po, 4 mg): 526 ng·h/mL
- CL/F (Study B; pomalidomide 4 mg administered alone): 7.6 L/h
- CL/F (Study B; pomalidomide 4 mg administered with fluvoxamine): 3.4 L/h
- Increase of AUC0-inf (Study B; [9]): 125.1%
- Increase of Cmax (Study B; [9]): 23.7%
- Ratio (%) of geometric means, AUC0-inf (Study B; with fluvoxamine versus alone): 225.1%
- Ratio (%) of geometric means, Cmax (Study B; with fluvoxamine versus alone): 123.7%
- Cmax (Study A; nonsmokers): 56.3 ng/mL
- Cmax (Study A; smokers): 64.4 ng/mL
- Vd/F (Study A; nonsmokers): 65.8 L
- Vd/F (Study A; smokers): 59.7 L
- half-life (Study A; t1/2, nonsmokers): 7.8 h
- half-life (Study A; t1/2, smokers): 4.8 h
- Tmax (Study A; nonsmokers): 3 h
- Tmax (Study A; smokers): 1.8 h
- CL/F (Study A; nonsmokers): 5.8 L/h
- CL/F (Study A; nonsmokers, listed as Pomalidomide): 5.8 (19.6) L/h
- Decrease of AUC0-inf (lower in smokers) (Study A; [10]): 32.3%
- Increase of Cmax (higher in smokers) (Study A; [10]): 14.4%
- Ratio (%) of geometric means, AUC0-inf (Study A; smokers/nonsmokers): 67.7%
- Ratio (%) of geometric means, Cmax (Study A; smokers/nonsmokers): 114.4%
- CL/F (Study A; smokers): 8.6 L/h
- CL/F (Study A; smokers, listed as Pomalidomide): 8.6 (32.5) L/h
- Correlation between caffeine clearance and pomalidomide clearance ([1]; in vivo, study A): good correlation
- Difference in incidence of TEAEs between smokers and nonsmokers ([2]; only TEAEs that occurred after pomalidomide dosing): no difference
- Safety and tolerability ([2]; single oral dose of 4 mg in healthy male smokers and nonsmokers ≥ 40 to ≤ 80 years old): safe and well tolerated
- Deaths ([2]; study A): no deaths
- Number of TEAEs suspected of being related to the study drug ([2]; study A): 22
- SAEs or severe TEAEs ([2]; study A): No subject experienced an SAE or severe TEAE
- Number of TEAEs reported ([2]; study A overall): 37
- Subjects reporting TEAEs suspected of being related to the study drug ([2]; study A, 12 subjects): 21.8%
- Number of TEAEs of moderate severity ([2]; study A, all presyncope, not considered related to the study drug): 3
- Safety and tolerability ([3]; single oral 4 mg pomalidomide coadministered with multiple oral 50-mg doses of fluvoxamine, healthy male subjects): safe and well tolerated
- Deaths, SAEs, or TEAEs leading to discontinuation ([3]; study B): No deaths, SAEs, or TEAEs leading to discontinuation were reported
- TEAEs related to the study drug ([3]; study B): No subject reported at least 1 TEAE related to the study drug
- Subjects reporting TEAEs ([3]; study B overall, 1 of 15 subjects): 6.7%
- mean apparent terminal half-life (t1/2) [4]: approximately 7.5 hours
- Accumulation (AUC and Cmax) [4, 11]: less than 14.0%
- Time to steady state [4, 11]: ≤ 3 days
- Dose proportionality of systemic exposure (AUC) ([4]; single dose up to 50 mg): approximately dose‐proportional
- Fraction of the dose excreted in urine as unchanged drug [5]: < 5.0 % of the administered dose
- Renal excretion of pomalidomide-related material [5]: ~73.0 % of the administered dose
- Change in pomalidomide exposure (in words) ([6]; coadministration of ketoconazole): mild increase in pomalidomide exposure that was not considered clinically relevant
- Change in mean pomalidomide exposure (in words) ([6]; concomitant fluvoxamine and ketoconazole, healthy men): approximately doubled
- t1/2 ([6]; prior drug interaction study): 6.1 h
- Increase of total drug exposure ([6]; single 4-mg dose with CYP3A inhibitor ketoconazole versus alone): 18.8%
- Increase of total drug exposure ([6]; single 4-mg dose with ketoconazole + fluvoxamine versus alone): 145.7%
- Metabolism by CYP enzyme (CYP1A2): capable of metabolizing pomalidomide
- Metabolism by CYP enzyme (CYP3A4): capable of metabolizing pomalidomide
- Metabolism by CYP enzyme (CYP2C19): to a minor extent
- Metabolism by CYP enzyme (CYP2D6): to a minor extent
